According to ChEMBL document CHEMBL1132374, “Sulfonamidopyrrolidinone factor Xa inhibitors: potency and selectivity enhancements via P-1 and P-4 optimization” (J Med Chem, 1999):

Tests used:
Prothrombin = Prothrombin (Homo sapiens, UniProt P00734); test: Inhibition of human coagulation factor II
Procedure, shortened: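 Human thrombin, final 1 nM, in 0.05 M Tris, 0.15 M NaCl, 0.1% PEG-8000, pH 7.5, room temperature. Inhibitor preincubated with enzyme 30 min, then reaction started with Pefachrome TH (50 µM final). p-Nitroanilide release read continuously at 405 nm for 5 min, under 10% substrate consumed. IC50 taken from initial velocities; apparent Ki by Cheng-Prusoff, assuming competitive inhibition.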

Coagulation factor X = Coagulation factor X (Homo sapiens, UniProt P00742); test: Inhibition of human coagulation factor Xa
Chain of Coagulation factor X (P00742 41-179 limits assumed): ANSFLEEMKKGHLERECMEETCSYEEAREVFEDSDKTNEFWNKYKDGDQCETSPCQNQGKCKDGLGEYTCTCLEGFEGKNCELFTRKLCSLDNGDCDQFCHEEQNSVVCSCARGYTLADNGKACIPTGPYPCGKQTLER
Chain of Coagulation factor X (P00742 235-488 limits assumed): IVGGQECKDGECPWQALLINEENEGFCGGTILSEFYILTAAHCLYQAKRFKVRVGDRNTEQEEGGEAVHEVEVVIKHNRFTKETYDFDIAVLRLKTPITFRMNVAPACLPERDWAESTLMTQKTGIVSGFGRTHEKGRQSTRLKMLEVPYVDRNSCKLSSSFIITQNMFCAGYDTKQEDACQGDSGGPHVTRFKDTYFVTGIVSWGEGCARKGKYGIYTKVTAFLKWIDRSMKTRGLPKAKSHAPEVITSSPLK

[1] = (§1) Activated partial thromboplastin time measured; format: ADME
Procedure, shortened: (§2)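 Citrated human, dog (mongrel) and rat (Sprague-Dawley) plasma, freshly thawed, mixed 1:1 with compound dilutions. Clotting started on an automatic coagulation timer with actin-activated cephaloplastin reagent and 0.035 M CaCl2. Value is the concentration that doubles plasma clotting time.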

[2] = target: Tissue factor (Homo sapiens) (UniProt P13726); test: as §1; format: functional; procedure, shortened: as §2
Chain of Tissue factor (Homo sapiens) (P13726 whole entry): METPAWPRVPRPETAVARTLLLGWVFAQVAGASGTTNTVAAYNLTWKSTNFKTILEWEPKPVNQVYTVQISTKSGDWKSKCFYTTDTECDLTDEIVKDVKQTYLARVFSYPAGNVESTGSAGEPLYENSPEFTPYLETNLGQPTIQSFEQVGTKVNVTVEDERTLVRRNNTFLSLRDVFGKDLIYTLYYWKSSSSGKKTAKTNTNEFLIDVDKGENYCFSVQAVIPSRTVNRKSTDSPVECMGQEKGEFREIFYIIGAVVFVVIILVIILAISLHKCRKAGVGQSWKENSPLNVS

Compound	Ki (Prothrombin) [µM]	Ki (Coagulation factor X) [µM]	APTT [1] [µM]	APTT [2] [µM]
Cn1ccnc1-c1ccc(S(=O)(=O)N[C@H]2CCN(Cc3cccc(C(=N)N)c3)C2=O)cc1	> 4	2.6	–	–
COc1ccc2ccc(S(=O)(=O)N[C@H]3CCN(Cc4cc(N)cc(C(=N)N)c4)C3=O)cc2c1	> 4	1.2	–	–
COc1ccc2ccc(S(=O)(=O)N[C@H]3CCN(Cc4cc(C(=N)N)ccc4OCC(=O)O)C3=O)cc2c1	> 4	1.3	–	–
COc1ccc2ccc(S(=O)(=O)N(C)[C@H]3CCN(Cc4csc(C(=N)N)c4)C3=O)cc2c1	–	–	1.5	–
N=C(N)c1ccc(F)c(CN2CC[C@H](NS(=O)(=O)c3ccc(-c4cccnc4)s3)C2=O)c1	4	0.13	–	–
COc1nccc(-c2ccc(S(=O)(=O)N[C@H]3CCN(Cc4cccc(C(=N)N)c4)C3=O)s2)n1	> 4	0.15	–	–
N=C(N)c1cccc(CN2CC[C@H](NS(=O)(=O)c3ccc(-c4cc[n+]([O-])cc4)cc3)C2=O)c1	> 4	0.33	–	–
COc1ccc2ccc(S(=O)(=O)N[C@H]3CCN(Cc4ccc(O)c(C(=N)N)c4)C3=O)cc2c1	> 4	0.983	–	–
N=C(N)c1cccc(CN2CC[C@H](NS(=O)(=O)c3ccc(-c4ccncc4)s3)C2=O)c1	3	–	–	–
N=C(N)c1cccc(CN2CC[C@H](NS(=O)(=O)c3ccc(-c4cccnc4)s3)C2=O)c1	> 4	0.041	–	–
N=C(N)c1cccc(CN2CC[C@H](NS(=O)(=O)c3ccc(-c4ccncc4)cc3)C2=O)c1	> 4	0.13	–	–
N=C(N)c1cccc(CN2CC[C@H](NS(=O)(=O)c3ccc(-c4ccccn4)cc3)C2=O)c1	4	0.15	–	–
N=C(N)c1cccc(CN2CC[C@H](NS(=O)(=O)c3ccc(-c4ccon4)s3)C2=O)c1	> 4	0.049	–	–
C[n+]1ccc(-c2ccc(S(=O)(=O)N[C@H]3CCN(Cc4cccc(C(=N)N)c4)C3=O)cc2)cc1	> 4	0.13	–	–
COc1ccc2ccc(S(=O)(=O)N(C)[C@H]3CCN(Cc4cc(C(=N)N)ccc4NC(C)=O)C3=O)cc2c1	> 4	0.919	–	–
N=C(N)c1cccc(CN2CC[C@H](NS(=O)(=O)c3ccc(-c4ccccn4)s3)C2=O)c1	> 4	0.14	–	–
N=C(N)c1cccc(CN2CC[C@H](NS(=O)(=O)c3ccc(-c4ccccc4)cc3)C2=O)c1	> 4	0.16	–	–

Now from value to molecule:

Ki (Prothrombin) [µM]	Ki (Coagulation factor X) [µM]	APTT [1] [µM]	APTT [2] [µM]	Compound
0.201	0.004	–	–	COc1ccc2ccc(S(=O)(=O)N(C)[C@H]3CCN(Cc4cc(C(=N)N)ccc4N)C3=O)cc2c1
0.263	0.008	–	–	COC(=O)COc1ccc(C(=N)N)cc1CN1CC[C@H](NS(=O)(=O)c2ccc3ccc(OC)cc3c2)C1=O
2.23	0.007	–	–	N=C(N)c1ccc(N)c(CN2CC[C@H](NS(=O)(=O)c3ccc(-c4ccon4)s3)C2=O)c1
2.6	0.006	–	–	N=C(N)c1ccc(N)c(CN2CC[C@H](NS(=O)(=O)c3ccc(-c4cccnc4)s3)C2=O)c1
2.22	0.003	–	–	N=C(N)c1ccc(O)c(CN2CC[C@H](NS(=O)(=O)c3ccc(-c4ccon4)s3)C2=O)c1
1.05	–	–	–	COc1ccc2ccc(S(=O)(=O)N(C)[C@H]3CCN(Cc4cccc(C(=N)N)c4)C3=O)cc2c1
2.8	0.002	–	0.32	N=C(N)c1ccc(O)c(CN2CC[C@H](NS(=O)(=O)c3ccc(-c4cccnc4)s3)C2=O)c1
0.206	0.003	–	–	COc1ccc2ccc(S(=O)(=O)N[C@H]3CCN(Cc4cc(C(=N)N)ccc4O)C3=O)cc2c1
1.96	0.21	–	–	N=C(N)c1cccc(CN2CC[C@H](NS(=O)(=O)c3ccc(-c4cccnc4)cc3)C2=O)c1
1.43	–	–	–	COc1ccc2ccc(S(=O)(=O)N[C@H]3CCN(Cc4cccc(C(=N)N)c4)C3=O)cc2c1
0.278	0.006	–	–	COc1ccc2ccc(S(=O)(=O)N[C@H]3CCN(Cc4cc(C(=N)N)ccc4N)C3=O)cc2c1
